Reference: article PMC11292830 (ACS Omega, 2024)
Bridges are numbered along the chain shown (N, C = ends). Where no end group is shown, it is not given here.

How the values were obtained:
[1] = FRET assay in solution of Cy3- and Cy5-labeled peptides; type: physicochemical; conditions: 100 nM Cy3-labeled plus 100 nM Cy5-labeled peptide in PBS, excitation of Cy3 at 490 nm, microplate reader, n = 3
[2] = cited from earlier work
[3] = Native mass spectrometry of oligomeric state; type: physicochemical; conditions: 50 mM ammonium acetate (pH 6.9), native ESI-MS, column bypassed
In short: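 Intact-mass LC/MS on a QTof instrument fed by UHPLC, with the column bypassed to capture the full oligomer profile. Test compound was in 50 mM ammonium acetate (pH 6.9) under native conditions. Electrospray in positive ionization mode; source temperature 300 °C; ion spray voltage 5500 V. Spectra were inspected over the expected regions for larger oligomers.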

[4] = Differential scanning calorimetry of the oligomers; type: physicochemical; conditions: DSC, 10 mg/mL in 20 mM Tris-HCl pH 7.5, 100 mM NaCl, 4 to 110 °C at 1 °C/min, 3 atm, first scan

FRET efficiency [1]: 0.36
oligomeric state by native mass spectrometry [3]: prefers to form oligomers
melting temperature (Tm2) [4]: 63.8 °C
Sequence: LKKLCLKLKKLCKLAG (disulfide 5-12 (inferred)) [LK-3]
molecularity of the oligomer by SEC-MALS [2]: tetramer of dimers
